Reference: ChEMBL document CHEMBL1156534, “Hemopressin is an inverse agonist of CB1 cannabinoid receptors” (Proc Natl Acad Sci U S A, 2007)

How the values were obtained:
Type in all cases: functional, cell-based
[1] = target: T1, Alpha-2A adrenergic receptor (Homo sapiens) (UniProt P08913); test: Antagonist activity at alpha2A adrenergic receptor expressed in HEK293 cells assessed as blockade of secreted alkaline phosphatase activity at 1 uM after 6 hrs relative to control
T1 sequence (whole entry): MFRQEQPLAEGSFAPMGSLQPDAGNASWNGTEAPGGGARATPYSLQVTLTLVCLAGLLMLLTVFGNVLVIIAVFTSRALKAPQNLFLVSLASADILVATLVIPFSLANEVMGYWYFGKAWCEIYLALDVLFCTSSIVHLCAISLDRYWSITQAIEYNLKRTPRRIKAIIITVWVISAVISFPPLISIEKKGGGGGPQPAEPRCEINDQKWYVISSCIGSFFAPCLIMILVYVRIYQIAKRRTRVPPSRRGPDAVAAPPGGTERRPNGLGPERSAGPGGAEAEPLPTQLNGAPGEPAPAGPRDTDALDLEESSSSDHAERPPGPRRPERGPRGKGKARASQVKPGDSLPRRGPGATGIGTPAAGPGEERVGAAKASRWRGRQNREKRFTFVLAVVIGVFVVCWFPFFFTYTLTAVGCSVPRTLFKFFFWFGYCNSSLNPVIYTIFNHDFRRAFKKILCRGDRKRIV
Outline: (§1)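 HEK-293 cells transiently co-transfected with pCRE-SeAP and a Flag-tagged receptor, 30,000 cells/well on poly-L-lysine. They were serum-starved 16–18 h, then exposed 6 h in serum-free medium to 10 μM forskolin (omitted for β2) plus the receptor agonist (100 nM), with or without peptide (1 μM). Heat-treated supernatant SeAP was read by CSPD chemiluminescence. Mean ± SEM, n = 6.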

[2] = target: Cannabinoid receptor 2 (Homo sapiens) (UniProt P34972); test: Antagonist activity at CB2 receptor expressed in HEK293 cells assessed as blockade of secreted alkaline phosphatase activity at 1 uM after 6 hrs relative to control
Cannabinoid receptor 2 (Homo sapiens), sequence (P34972 whole entry): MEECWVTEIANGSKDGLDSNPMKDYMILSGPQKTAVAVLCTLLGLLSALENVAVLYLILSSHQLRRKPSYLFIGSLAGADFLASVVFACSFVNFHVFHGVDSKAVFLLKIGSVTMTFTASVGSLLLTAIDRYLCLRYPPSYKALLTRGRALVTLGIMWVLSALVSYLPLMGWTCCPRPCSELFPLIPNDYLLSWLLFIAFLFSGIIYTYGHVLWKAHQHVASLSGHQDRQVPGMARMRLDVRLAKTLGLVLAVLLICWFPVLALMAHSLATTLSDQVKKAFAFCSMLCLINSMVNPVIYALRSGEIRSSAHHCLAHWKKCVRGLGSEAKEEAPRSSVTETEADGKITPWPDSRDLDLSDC
Outline: (§2)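 HEK-293 cells transfected with 5 μg pCRE-SeAP plus 1 μg Flag-tagged CB₁ or CB₂ receptor, 30,000 cells/well, serum-starved 16–18 h. Stimulated 6 h in serum-free medium with 10 μM forskolin and 100 nM agonist, without or with 1 μM test peptide. Supernatant diluted in pH 7.2 buffer, heated 65°C 20 min, then CSPD chemiluminescence read. Mean ± SEM, n = 6.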

[3] = target: Delta-type opioid receptor (Homo sapiens) (UniProt P41143); test: Antagonist activity at delta opioid receptor expressed in HEK293 cells assessed as blockade of secreted alkaline phosphatase activity at 1 uM after 6 hrs relative to control; outline: as §1
Delta-type opioid receptor (Homo sapiens), sequence (P41143 whole entry): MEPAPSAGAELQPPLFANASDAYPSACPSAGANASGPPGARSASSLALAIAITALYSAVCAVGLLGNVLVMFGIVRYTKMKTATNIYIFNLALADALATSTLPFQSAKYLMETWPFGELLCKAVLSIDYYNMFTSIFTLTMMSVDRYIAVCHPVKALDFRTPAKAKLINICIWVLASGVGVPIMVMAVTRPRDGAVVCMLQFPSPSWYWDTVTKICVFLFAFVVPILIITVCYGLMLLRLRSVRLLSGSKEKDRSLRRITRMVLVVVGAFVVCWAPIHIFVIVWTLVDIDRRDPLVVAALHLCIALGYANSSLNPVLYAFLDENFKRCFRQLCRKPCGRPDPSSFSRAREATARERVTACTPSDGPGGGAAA

[4] = target: Beta-2 adrenergic receptor (Homo sapiens) (UniProt P07550); test: Antagonist activity at beta2 adrenergic receptor expressed in HEK293 cells assessed as blockade of secreted alkaline phosphatase activity at 1 uM after 6 hrs relative to control; outline: as §1
Beta-2 adrenergic receptor (Homo sapiens), sequence (P07550 whole entry, looked up): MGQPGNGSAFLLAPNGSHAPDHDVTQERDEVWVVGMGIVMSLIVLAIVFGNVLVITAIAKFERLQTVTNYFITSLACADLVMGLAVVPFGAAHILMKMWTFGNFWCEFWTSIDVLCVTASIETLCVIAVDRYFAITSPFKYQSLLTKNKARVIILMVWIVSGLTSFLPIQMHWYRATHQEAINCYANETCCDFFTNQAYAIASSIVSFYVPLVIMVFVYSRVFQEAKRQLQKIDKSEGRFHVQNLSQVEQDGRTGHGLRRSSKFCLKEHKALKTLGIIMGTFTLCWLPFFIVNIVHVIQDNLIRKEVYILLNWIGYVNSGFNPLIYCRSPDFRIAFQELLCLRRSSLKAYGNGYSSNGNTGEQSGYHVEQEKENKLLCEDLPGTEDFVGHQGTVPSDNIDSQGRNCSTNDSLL

[5] = target: Cannabinoid receptor 1 (Homo sapiens) (UniProt P21554); test: Antagonist activity at CB1 receptor expressed in HEK293 cells assessed as blockade of secreted alkaline phosphatase activity at 1 uM after 6 hrs relative to control; outline: as §2
Cannabinoid receptor 1 (Homo sapiens), sequence (P21554 whole entry): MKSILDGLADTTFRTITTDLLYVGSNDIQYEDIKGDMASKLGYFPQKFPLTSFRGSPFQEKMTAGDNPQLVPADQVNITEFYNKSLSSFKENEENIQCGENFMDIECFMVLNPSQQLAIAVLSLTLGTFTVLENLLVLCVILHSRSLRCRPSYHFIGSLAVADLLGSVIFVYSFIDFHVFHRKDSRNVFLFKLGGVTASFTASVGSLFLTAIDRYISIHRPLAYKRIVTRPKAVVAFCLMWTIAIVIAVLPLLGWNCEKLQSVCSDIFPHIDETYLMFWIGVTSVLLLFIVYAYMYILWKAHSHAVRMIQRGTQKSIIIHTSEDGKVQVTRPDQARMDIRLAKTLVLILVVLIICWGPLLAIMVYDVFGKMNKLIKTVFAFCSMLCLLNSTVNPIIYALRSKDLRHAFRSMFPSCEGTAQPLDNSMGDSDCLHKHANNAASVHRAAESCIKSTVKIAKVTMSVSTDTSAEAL

[6] = target: Mu-type opioid receptor (Homo sapiens) (UniProt P35372); test: Antagonist activity at mu opioid receptor expressed in HEK293 cells assessed as blockade of secreted alkaline phosphatase activity at 1 uM after 6 hrs relative to control; outline: as §1
Mu-type opioid receptor (Homo sapiens), sequence (P35372 whole entry): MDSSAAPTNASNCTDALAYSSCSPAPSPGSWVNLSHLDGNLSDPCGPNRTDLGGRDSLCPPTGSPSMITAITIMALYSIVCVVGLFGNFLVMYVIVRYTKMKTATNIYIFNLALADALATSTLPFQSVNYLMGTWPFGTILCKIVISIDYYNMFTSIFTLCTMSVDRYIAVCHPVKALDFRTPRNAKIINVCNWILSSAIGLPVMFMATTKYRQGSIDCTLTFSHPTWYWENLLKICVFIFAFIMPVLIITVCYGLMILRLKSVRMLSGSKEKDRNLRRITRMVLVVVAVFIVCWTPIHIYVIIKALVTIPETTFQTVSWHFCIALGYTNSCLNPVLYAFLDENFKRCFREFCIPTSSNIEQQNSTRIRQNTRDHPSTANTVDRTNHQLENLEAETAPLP

`CC(C)NCC(O)c1ccc(O)c(O)c1` (stereo unspecified) was tested, and the Activity [1] was 1.26.

`CC(C)[C@H](NC(=O)[C@H](CCC(=O)O)NC(=O)[C@H](Cc1ccccc1)NC(=O)[C@H](C)NC(=O)[C@@H](N)Cc1ccc(O)cc1)C(=O)N[C@H](C(=O)NCC(=O)O)C(C)C` showed an Activity [2] of 0.64.

`CC[C@H](C)[C@H](NC(=O)[C@H](Cc1ccc(O)cc1)NC(=O)[C@@H](NC(=O)[C@H](CCCNC(=N)N)NC(=O)[C@@H](N)CC(=O)O)C(C)C)C(=O)N[C@@H](Cc1cnc[nH]1)C(=O)N1CCC[C@H]1C(=O)N[C@@H](Cc1ccccc1)C(=O)O` showed an Activity [3] of 1.03 and an Activity [4] of 0.76.

With `C[C@@H](NC(=O)[C@@H](N)Cc1ccc(O)cc1)C(=O)NCC(=O)N(C)[C@@H](Cc1ccccc1)C(=O)NCCO` the Activity [5] was 0.68.

Work on `Clc1cccc(Cl)c1NC1=NCCN1` yielded an Activity [6] of 0.59.
